Reference: article PMC2077835 (Drug metabolism and disposition: the biological fate of …, 2006)

Test: DB289 metabolism by heat-inactivated human liver microsomes
Format: in vitro ADME
Conditions: 60°C for 90 s; data not shown
In short: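 Human liver microsomes were heated at 60°C for 90 s before incubation to inactivate flavin monooxygenase. Then used in standard NADPH incubations (pH 7.4 phosphate, MgCl2, 37°C) to test FMO contribution to substrate metabolism.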

## CON=C(N)c1ccc(-c2ccc(-c3ccc(C(N)=NOC)cc3)o2)cc1 [DB289, 2,5-bis(4-amidinophenyl)furan-bis-O-methylamidoxime]
  effect of heat inactivation of microsomes on DB289 metabolism: did not impede DB289 metabolism
